Data taken from ChEMBL document CHEMBL1149300, “Novel retinoic acid metabolism blocking agents endowed with multiple biological activities are efficient growth inhibitors of human breast and prostate cancer cells in vitro and a human breast tumor xenograft in nude mice” (J Med Chem, 2004).
Active and inactive are the calls of the source. The rule behind the calls is not given here.

How the values were obtained:
LNCaP [1] = experiment: Induction of cell differentiation in human LNCaP cells after 6 days; format: functional, cell-based
Outline: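 LNCaP cells given 1 µM compound, alone or with 1 µM ATRA, for 6 days. Lysates (50 µg) run on 10% SDS-PAGE and Western blotted with anti-cytokeratin 8/18, β-actin as control. ECL detection; band intensity by densitometry taken as the differentiation marker.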

[2] = Inhibition of ATRA hydroxylase in Syrian golden hamster liver microsome assessed ATRA metabolism using [11.12-3H]-ATRA; format: microsomes, Mesocricetus auratus
Outline: (§1)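 Microsomes from male Syrian golden hamster liver, or from T47D cells pretreated with 1 µM ATRA. Incubation in 0.1 M phosphate buffer pH 7.4 with NADPH, MgCl2 and BSA, inhibitor in DMSO; 3 min preincubation at 37 °C, then [11,12-3H]-ATRA for 30 min at 37 °C under oxygen. Ethyl acetate extraction, reverse-phase HPLC with radiometric detection; percent polar metabolites; IC50 from dose-response curves.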

Cytochrome P450 26A1 [3] = target: T1, Cytochrome P450 26A1 (Homo sapiens, UniProt O43174); experiment: Inhibition of ATRA-induced CYP26 in human MCF7 cells assessed ATRA as metabolism using [11.12-3H]-ATRA; format: functional, cell-based
T1 sequence (O43174 whole entry): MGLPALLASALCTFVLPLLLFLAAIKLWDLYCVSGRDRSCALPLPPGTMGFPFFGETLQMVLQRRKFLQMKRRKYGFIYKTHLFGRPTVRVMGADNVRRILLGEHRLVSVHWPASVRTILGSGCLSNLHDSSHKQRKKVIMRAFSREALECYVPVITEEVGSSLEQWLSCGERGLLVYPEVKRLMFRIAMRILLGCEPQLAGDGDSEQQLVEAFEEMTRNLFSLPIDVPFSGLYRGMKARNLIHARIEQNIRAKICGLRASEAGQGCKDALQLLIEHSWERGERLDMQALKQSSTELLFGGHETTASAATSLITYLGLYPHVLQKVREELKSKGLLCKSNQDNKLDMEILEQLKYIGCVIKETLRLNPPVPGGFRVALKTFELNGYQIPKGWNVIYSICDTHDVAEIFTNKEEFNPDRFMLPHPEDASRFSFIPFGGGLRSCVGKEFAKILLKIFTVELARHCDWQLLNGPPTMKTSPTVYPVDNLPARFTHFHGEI
Outline: (§2)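 MCF-7 or T47D cells (1 × 10^6 per well) induced with 1 µM ATRA for 12-15 h, washed, then given inhibitor (0.0001-10 µM, ethanol stock) plus 0.001 µM [11,12-3H]-ATRA for 5 h. Media and cells extracted with ethyl acetate; metabolites measured by reverse-phase HPLC with radiometric detection; IC50 from dose-response curves.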

Cytochrome P450 26A1 [4] = target: T1, Cytochrome P450 26A1; experiment: Inhibition of ATRA-induced CYP26 in human T47D cells assessed as ATRA metabolism using [11.12-3H]-ATRA; format: functional, cell-based; outline: as §2
Cytochrome P450 26A1 [5] = target: T1, Cytochrome P450 26A1; experiment: Inhibition of ATRA-induced CYP26 in human T47D cell microsome assessed as ATRA metabolism using [11.12-3H]-ATRA; format: functional, microsomes; outline: as §1
MCF7 [6] = experiment: Growth inhibition of human MCF7 cells after 6 days by MTT assay; format: functional, cell-based; conditions: MCF7, 144 h
Outline: (§3)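 MCF-7 (IMEM, 5% FBS) or T47D (RPMI 1640, 10% FBS) cells, 1 × 10^4 per well, adhered ~18 h, then exposed to 0.0001-10 µM drug (ethanol) for 6 days with media and drug renewed on day 4. MTT for 2 h, formazan dissolved in DMSO, A540. Triplicate wells, 2-3 experiments; IC50 by nonlinear regression.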

T47D [7] = experiment: Growth inhibition of human T47D cells after 6 days by MTT assay; format: functional, cell-based; conditions: 144 h; outline: as §3
MDA-MB-231 = experiment: Growth inhibition of human MDA-MB-231 cells up to 10 uM after 6 days by MTT assay; format: functional, cell-based
LNCaP [8] = experiment: Growth inhibition of human LNCaP cells after 6 days by MTT assay; format: functional, cell-based; conditions: 144 h
Outline: (§4)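 LNCaP cells (1 × 10^4) on poly-L-lysine-coated wells, attached 36 h; PC-3 cells (1 × 10^4), uncoated, attached 24 h; both in RPMI 1640. Treated with a concentration range of drug for 6 days, medium changed every 3 days. MTT read-out at 540 nm; IC50 by nonlinear regression from at least two experiments.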

PC-3 = experiment: Growth inhibition of human PC3 cells after 6 days by MTT assay; format: functional, cell-based; conditions: PC-3, 144 h; outline: as §4
[9] = target: T2, Retinoic acid receptor alpha (Homo sapiens, UniProt P10276); experiment: Displacement of [11,12-3H]ARTA from RARalpha
T2 sequence (P10276 whole entry): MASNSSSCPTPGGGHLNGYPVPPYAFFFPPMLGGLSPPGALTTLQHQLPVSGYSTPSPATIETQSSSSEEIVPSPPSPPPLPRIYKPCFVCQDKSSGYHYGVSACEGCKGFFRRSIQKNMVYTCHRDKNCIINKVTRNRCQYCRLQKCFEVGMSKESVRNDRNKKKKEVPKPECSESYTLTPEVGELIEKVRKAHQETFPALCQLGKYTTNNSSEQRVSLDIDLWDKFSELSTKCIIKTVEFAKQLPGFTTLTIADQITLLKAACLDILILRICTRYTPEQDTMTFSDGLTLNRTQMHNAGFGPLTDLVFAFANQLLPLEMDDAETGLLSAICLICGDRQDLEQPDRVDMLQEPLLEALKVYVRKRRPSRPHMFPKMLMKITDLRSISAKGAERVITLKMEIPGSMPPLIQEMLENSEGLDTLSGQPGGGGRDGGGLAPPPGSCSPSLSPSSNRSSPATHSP
Outline: (§5)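 Recombinant S-Tag RARα, RARβ or RARγ fusion protein extracts (10-30 µg/mL total protein) in HEPES pH 7.9 binding buffer. Incubated with 1 nM [3H]all-trans-RA and 0-500 nM test compound for 3 h at 27 °C.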

[10] = target: T3, Retinoic acid receptor beta (Homo sapiens, UniProt P10826); experiment: Displacement of [11,12-3H]ARTA from RARbeta; outline: as §5
T3 sequence (P10826 whole entry): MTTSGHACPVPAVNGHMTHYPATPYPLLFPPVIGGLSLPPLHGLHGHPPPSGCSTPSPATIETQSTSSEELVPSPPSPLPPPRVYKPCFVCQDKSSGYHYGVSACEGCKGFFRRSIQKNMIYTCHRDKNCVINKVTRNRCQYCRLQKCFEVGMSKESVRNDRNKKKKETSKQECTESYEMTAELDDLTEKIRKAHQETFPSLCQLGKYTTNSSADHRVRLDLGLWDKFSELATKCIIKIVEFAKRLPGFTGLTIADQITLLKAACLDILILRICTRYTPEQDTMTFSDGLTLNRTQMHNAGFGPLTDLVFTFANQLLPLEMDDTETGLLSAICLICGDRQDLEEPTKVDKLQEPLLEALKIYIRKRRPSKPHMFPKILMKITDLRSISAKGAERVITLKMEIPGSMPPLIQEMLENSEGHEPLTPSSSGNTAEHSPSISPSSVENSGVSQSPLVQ

[11] = Displacement of [11,12-3H]ARTA from RARgamma; set-up: species or system Homo sapiens
Outline: as §5, with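 “°C. Nonspecific binding measured with a 200-fold excess of unlabeled RA; IC50 from dose-response curves, at least two experiments.” for “°C.”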

MCF7 [12] = experiment: Induction of apoptosis in human MCF7 cells at 1 uM for 6 days by TUNEL assay; format: functional, cell-based
Outline: (§6)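 MCF-7 or T47D cells exposed to 1 µM compound for 6 days, then trypsinized, fixed in 1% paraformaldehyde and stored in 70% ethanol at -20 °C overnight. TdT/BrdUTP labeling (APO-BRDU TUNEL), fluorescein anti-BrdU plus PI/RNase stain; apoptotic cells counted by flow cytometry.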

T47D [13] = experiment: Induction of apoptosis in human T47D cells at 1 uM for 6 days by TUNEL assay; format: functional, cell-based; outline: as §6
MCF7 [14] = experiment: Reduction of tumor growth in MCF7 cells xenografted ovariectomized mouse at 0.033 mmol/kg, sc for 6 weeks relative to control; format: functional, Homo sapiens; set-up: scale not given: the % may be the effect or the level left
Outline: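 Female ovariectomized nude mice received estrogen pellets. MCF-7 cells (2 × 10^6 in Matrigel) were injected sc into both flanks and grown 4-5 weeks to 200-300 mm3. Groups of n = 5 were dosed sc once daily, 6 days/week for 6 weeks, vehicle 0.3% HPC, 200 µL. Tumors were measured weekly by caliper, volume = (4/3)πr1²r2, and change was compared with vehicle controls.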

SMILES | IC50 [2] | Ki [2] | IC50 (Cytochrome P450 26A1 [5]) | IC50 [9] | IC50 [10] | IC50 [11] | other results
COC(=O)/C=C(C)/C=C/C=C(C)/C=C/C1=C(C)[C@H](n2ccnc2)CCC1(C)C (stereo in doubt; (-)-5) |  |  | 680 nM |  |  |  | IC50 (Cytochrome P450 26A1 [4]; t47d): 6 µM
COC(=O)/C=C(C)/C=C/C=C(C)/C=C/C1=C(C)[C@H](n2ccnc2)CCC1(C)C (stereo in doubt; (+)-5) |  |  | 800 nM |  |  |  | IC50 (Cytochrome P450 26A1 [4]): 6 µM
CC1=C(/C=C/C(C)=C/C=C/C(C)=C\C(=O)O)C(C)(C)CCC1n1ccnc1 (racemic) | 119 nM | 4.12 nM |  | 100 nM | 175 nM | 65 nM | 
CC1=C(/C=C/C(C)=C/C=C/C(C)=C\C(=O)n2ccnc2)C(C)(C)CCC1n1ccnc1 (racemic) | 57.5 nM |  |  |  |  |  | 
CC1=C(/C=C/C(C)=C/C=C/C(C)=C\C(=O)Nc2ccc(O)cc2)C(C)(C)CCC1n1ccnc1 (racemic) | 76.7 nM | 0.78 nM |  |  |  |  | 

Now from value to molecule, other results behind:

IC50 [2] | Ki [2] | IC50 (Cytochrome P450 26A1 [5]) | IC50 [9] | IC50 [10] | IC50 [11] | SMILES | other results
2.33 nM | 0.22 nM | 2.4 nM | 20 nM | 175 nM | 45 nM | CC1=C(/C=C/C(C)=C/C=C/C(C)=C/C(=O)O)C(C)(C)CCC1n1ccnc1 (racemic) | Activity (LNCaP [1]): Active; IC50 (Cytochrome P450 26A1 [3]): 10.9 nM; IC50 (Cytochrome P450 26A1 [4]): 0.0063 µM; IC50 (MCF7 [6]): 490 nM; IC50 (T47D [7]): 3 nM; Activity (MDA-MB-231): inactive; IC50 (LNCaP [8]): 10 µM; IC50 (PC-3): 7.7 µM; Activity (MCF7 [12]): Active; Activity (T47D [13]): Active; Activity (MCF7 [14]): 85.2%
51.7 nM |  |  | 20 nM | 90 nM | 80 nM | CC1=C(/C=C/C(C)=C/C=C/C(C)=C/C(=O)n2cncn2)C(C)(C)CCC1 | 
46.7 nM |  |  | 410 nM | 250 nM | 300 nM | CC1=C(/C=C/C(C)=C/C=C/C(C)=C/C(=O)O)C(C)(C)CCC1n1cnnc1 (racemic) | 
21.7 nM |  |  |  |  |  | COC(=O)/C=C(C)/C=C/C=C(C)/C=C/C1=C(C)C(n2cnnc2)CCC1(C)C (racemic) | 
